Hits are enriched below; roughly 2.7% of the tested compounds scored in any of these assays.
PAFAH1B3 inh = blocks human PAF acetylhydrolase 1B catalytic subunit 3; recombinant PAFAH1B3, FP-rhodamine probe, fluorescence polarization; Q15102; AID 492972; hit rate 0.28% among 340,000; inhibition, % at 3.39 µM;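 active means inhibition above the screen-wide average of all tested compounds plus 3 SD, cut at about 25% in these data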;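 further: 0% = enzyme with DMSO only and 100% = wells lacking PAFAH1B3 protein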
PAFAH1B2 FP inh = inhibitors of human PAFAH1B2; P68402; inhibition, % at 3.39 µM; hit rate 1.2% among 340,000; recombinant PAFAH1B2, FP-rhodamine activity probe, fluorescence polarization;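 active means inhibition above the mean of all tested compounds plus 3 SD, cut at about 24% in these data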;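 further: 0% = enzyme with DMSO and 100% = wells lacking PAFAH1B2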
Target sequence (P68402 whole entry, looked up): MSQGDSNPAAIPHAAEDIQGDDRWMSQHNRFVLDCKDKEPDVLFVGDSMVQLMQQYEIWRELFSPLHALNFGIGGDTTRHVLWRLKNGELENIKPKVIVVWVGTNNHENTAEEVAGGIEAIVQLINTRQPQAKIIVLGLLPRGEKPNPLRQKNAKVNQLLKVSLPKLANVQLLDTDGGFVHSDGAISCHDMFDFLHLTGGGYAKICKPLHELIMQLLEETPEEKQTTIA
RBBP9 inhibitor = human RBBP9 hydrolase inhibition; O75884; inhibition, % at 7.94 µM; recombinant RBBP9, FP-Rh probe fluorescence polarization; hit rate 0.2% among 220,000;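 active means inhibition above the campaign mean of all tested compounds plus 3 SD, cut at about 14% in these data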;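 further: plate controls were DMSO wells with RBBP9 for no effect and wells lacking RBBP9 protein for full effect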
Target sequence (O75884 whole entry, looked up): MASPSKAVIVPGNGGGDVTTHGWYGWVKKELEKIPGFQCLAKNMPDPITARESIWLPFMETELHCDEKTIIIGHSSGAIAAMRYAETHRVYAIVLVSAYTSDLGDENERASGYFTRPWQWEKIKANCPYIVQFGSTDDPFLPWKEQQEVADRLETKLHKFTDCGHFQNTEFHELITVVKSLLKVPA
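Test system: recombinant human RBBP9; Timing: 30 min then 45 min, 25 °C; Detection: fluorescence polarization; Control set: RBBP9 with DMSO as uninhibited control, no-protein wells as full inhibition; Compound dosing: one concentration, 7.94 µM nominal, 0.794% DMSO; Probe or stimulus: FP-Rh activity-based probe, 375 nM before mixing.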
PAFAH2 FP inh = PAFAH2 (human) inhibition | hit rate 0.99% among 340,000 | recombinant PAFAH2, FP-rhodamine activity probe, fluorescence polarization | inhibition, % at 3.39 µM;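 active means inhibition above the mean over all tested compounds plus 3 SD, cut at about 30% in these data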;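 further: inhibitors block probe labeling of enzyme so polarization drops; 0% = enzyme with DMSO and 100% = wells lacking PAFAH2 protein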
pPAFAH inh = inhibitors of human plasma PAF acetylhydrolase (pPAFAH). Q13093. recombinant pPAFAH, FP-rhodamine probe fluorescence polarization. inhibition, % at 3.39 µM. hit rate 1.5% among 330,000. AID 463082;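 active means inhibition above the mean inhibition across the screen plus 3 SD, cut at about 25% in these data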;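 further: inhibitors block binding of the rhodamine activity-based probe so polarization drops; 0% = enzyme with DMSO and 100% = wells lacking pPAFAH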
* marks the source's active call; other numbers are inactive results; x = no result given.

SMILES	PAFAH1B3 inh	PAFAH1B2 FP inh	RBBP9 inhibitor	PAFAH2 FP inh	pPAFAH inh
CCN(CC)c1ccc(NC(=O)CSc2nc3nc(C)cc(C)c3c(=O)[nH]2)cc1	5	7	x	15	15
Oc1ccccc1C1NN=C(c2ccccc2)S1 (stereo unspecified)	-1	6	x	49*	-3
CN(C)c1ccc(C(=O)OCC(=O)NCCNC(=O)COC(=O)c2ccc(N(C)C)cc2)cc1	15	-3	x	13	5
COC(=O)[C@@]12CCCCN1[C@H](c1ccc(-c3ccc(F)cc3)cc1)[C@@H]1C(=O)N(C)C(=O)[C@@H]12	6	-8	x	-6	7
COc1cc(-c2ccc3oc(-c4cccc(C)c4)c(C#CC4(O)CCCCC4)c3c2)cc(OC)c1OC	-7	-3	x	-8	27*
O=C(NNc1c2ccccc2nc2ccccc12)c1cccc(O)c1	16	8	0	16	26*
O=C(O)c1cc(NS(=O)(=O)c2cccc3ccccc23)ccc1O	0	6	0	-1	7
CCc1nc2sccc2c(=O)n1N	16	7	-9	2	2
CCCCSc1nnc(-c2ccccc2N)c(=O)[nH]1	10	11	3	0	6
CS(=O)(=O)c1nc(-c2ccccc2)cc(C(F)(F)F)n1	3	-2	-4	-4	25*
O=C(O)c1ccccc1NS(=O)(=O)c1ccc(N/N=C/c2ccc(O)c(O)c2)c([N+](=O)[O-])c1	58*	59*	x	72*	x
CC1(C)C(=O)N(c2ccccc2)C1c1ccccc1O (stereo unspecified)	1	52*	x	-8	-1
COc1cccc(-n2nnc(S(=O)(=O)c3ccc(C)cc3)c2N)c1	1	3	-9	-4	4
COc1ccc(N2CCN(C(=O)COC(=O)c3cnccn3)CC2)cc1	-1	4	x	-10	3
Cc1c(Cl)cccc1N1C(=O)C2ON(c3ccccc3)C(c3cccnc3)C2C1=O (stereo unspecified)	12	3	-7	4	2
COc1ccc2c(c1)CCc1c-2n[nH]c1C(=O)NCCC(C)C	0	5	x	7	8
CC(=O)Cc1cc(O)c2ccccc2c1OC(=O)c1ccccc1	3	1	6	8	2
COc1cc(/C=C2/C(=N)N3N=C(CC(=O)N4CCOCC4)SC3=NC2=O)ccc1OC(C)c1ccccc1 (stereo unspecified)	-5	28*	x	0	9
Cc1cc(C)cc(N(CC(=O)Nc2ccc(C)cc2Cl)S(=O)(=O)c2c(C)[nH]c(=O)[nH]c2=O)c1	-7	3	x	2	4
O=C(NNc1c2ccccc2nc2ccccc12)c1ccccc1O	14	14	-2	22	32*
O=[N+]([O-])c1ccc2c(c1)[nH]c(=S)n2-c1ccccc1	16	-3	-8	3	12
O=C(CSc1ccc(Cl)cc1)NC1=NN(c2ccccc2)C(=O)C1	7	96*	x	18	32*
N=c1c(C(=O)NC2CCCC2)cc2c(=O)n3ccccc3nc2n1C1CCCCC1	3	5	x	-11	-1
O=C(COC(=O)C1(c2ccc(F)cc2)CCCC1)N1CCc2ccccc21	6	28*	0	-1	-6
COc1ccc(NS(=O)(=O)c2ccc(OCC(=O)N3CCOCC3)cc2)cc1	5	-4	2	0	15
SMILES	PAFAH1B3 inh	PAFAH1B2 FP inh	RBBP9 inhibitor	PAFAH2 FP inh	pPAFAH inh
O=C(NCC1CCCO1)c1cccc(S(=O)(=O)Nc2ccc(SC(F)F)cc2)c1 (stereo unspecified)	5	-2	x	5	34*
O=S(=O)(Oc1ccccc1N1CCCCC1)c1ccccc1	5	31*	-4	7	-6
COc1ccccc1-c1ccc(/C=C2\C=CC(=O)O2)o1	x	x	-6	x	26*
C[C@H](NC(=O)c1nc[nH]c1C(=O)NCC(=O)OCc1ccccc1)c1ccccc1	2	34*	x	1	12
NC(=O)c1ccc(Oc2ccc(Cl)c3ccccc23)c([N+](=O)[O-])c1	-3	0	-5	1	34*
COc1cccc2c1C(=O)c1c(O)c3c(c(O)c1C2=O)CC(O)(C(C)=O)CC3OC1CC(N(C)C)C(O)C(C)O1 (stereo unspecified)	46*	59*	x	62*	x
Cc1cnc(C(=O)OC(C)C(=O)Nc2ccc3c(c2)OCCO3)cn1 (stereo unspecified)	0	-5	x	5	-3
CNC(=O)CNC(=O)Nc1ccc(C)cc1	0	-1	-4	-2	0
O=C(COC(=O)c1sc2cc(F)ccc2c1Cl)Nc1ncc(Cl)cc1Cl	-11	-4	2	-13	31*
Cc1ccc(S(=O)(=O)/N=C2\SC(CC(=O)Nc3ccc(F)cc3)C(=O)N2c2ccccc2)cc1 (stereo unspecified)	-1	32*	-9	-5	3
CCOC(=O)CSc1ncc(-c2ccc([N+](=O)[O-])cc2)[nH]1	2	0	-2	-2	31*
CC1(O)C(=O)C=C2C=C(c3ccc(C#N)cc3)OC=C2C1=O (stereo unspecified)	x	x	x	x	57*
CCn1c(=S)[nH]c2scc(-c3cccs3)c2c1=O	8	9	-12	8	x
Oc1ccc(N=C/C=C/c2ccc(Br)cc2)cc1-c1nc2ccccc2s1	x	x	-7	x	53*
O=C(NCC1CCCO1)c1onc(CSc2ccc(Cl)cc2)c1C(=O)O (stereo unspecified)	5	25*	-5	-1	12
Cc1ccc(-c2csc3ncnc(Nc4ccc(N5CCOCC5)cc4)c23)cc1	1	2	-8	5	30*
CC1(C)C(=S)N(Cc2ccccc2)c2ccccc21	8	7	x	2	4
Cc1cccc(C(=O)NCCN(C)C)c1	-1	1	-2	3	0
O=C(c1ccc(C(F)(F)F)cc1)N1CCN(c2ccc(N3CCOCC3)nn2)CC1	12	1	x	7	4
Cc1ccc(F)cc1NC(=O)CCNC(=O)c1ccc([N+](=O)[O-])cc1	-2	3	x	-7	3
CCOc1cc(CNCCc2ccc(S(N)(=O)=O)cc2)ccc1OCc1ccc(Cl)cc1	3	28*	1	1	0
Cc1ccc(S(=O)(=O)c2cc3c(=O)n4ccccc4nc3n(Cc3ccco3)c2=N)cc1C	x	x	-12	x	9
COc1ccc(-n2c(C)cc(C(=O)Cn3nc(C(=O)O)c4ccccc4c3=O)c2C)cc1	6	7	-12	-3	-1
COc1ccc(N/C(=C(/C(Cl)=C(Cl)Cl)[N+](=O)[O-])n2nnc3ccccc32)cc1OC	x	x	2	x	10
O=C(O)C(Cc1ccccc1)N1C(=O)c2ccccc2C1=O (stereo unspecified)	3	0	2	2	4
O=C(COC(=O)COc1ccc(Cl)cc1)NCCCc1ccccc1	0	29*	x	5	14
CC(C)C(NC(=O)CC12CC3CC(CC(C3)C1)C2)C(=O)O (stereo unspecified)	4	25*	-6	5	2
Cc1cc(C(=O)O)ccc1-n1c(C)ccc1C	x	x	-4	x	50*
